Screening data: PubChem, several laboratories
aDG glyco act: alpha-DG glycosylation activation | Pro5-aDG cells, alpha-DG glycosylation AlphaScreen (IIH6); 0% Pro5, 100% B10-LARGE cell signal | activation, % at 10 µM | hit rate 0.22% among 360,000 | AID 624168;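 active means activation of at least 8% versus controls, or a plate z-score of at least 8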;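 further: Pro5 are CHO cells carrying HIG-tagged alpha-DG that lacks glycosylation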
XBP1 UPR activ: activators of adaptive arm of unfolded protein response (XBP1) | CHO-XBP1 luciferase reporter, IRE1-XBP1 UPR activation, luminescence; percent of tunicamycin response, DMSO as zero | activation, % at 20 µM | hit rate 0.33% among 330,000 | AID 463104;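 active means versus positive control, 20 µM dose yields 30% or more activation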
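Material: CHO cell line with stable XBP1 luciferase reporter; buffer or medium: F12 medium containing 10% fetal bovine serum; compound: single point, 20 µM final compound, 1% DMSO; incubation: 6 h treatment, 37 °C; measured by: glow luminescence from Steady-Glo reagent; evaluation: activation, % of tunicamycin; control set: tunicamycin high, DMSO low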
MPTP inh: inhibitors of mitochondrial permeability transition pore; inhibition, % at 10 µM; isolated mouse mitochondria, Ca2+ swelling absorbance, 30 min; AID 602449; hit rate 1.4% among 360,000;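 active means inhibition of 50% or more, scaled per plate between neutral and stimulator controls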
CHOP inh: CHOP inhibition in unfolded protein response | CHO-K1 CHOP-promoter luciferase, tunicamycin-induced, 15-18 h | inhibition, % at 10 µM | hit rate 3.8% among 220,000;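 active means compounds that reduced the stress-induced luciferase reporter signal by more than about 70% of percent inhibition, limit read from the data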
NR3A LBD binder: modulates the human NR3A ligand-binding domain. hit rate 2.5% among 340,000. NR3A LBD differential scanning fluorimetry, Tm shift; 0% = protein alone, 100% = glycine-bound protein. Tm shift relative to glycine control, % at 25 µM. AID 1259313;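 active means melting temperature shift of at least 10% of the positive control shift, at one fixed dose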
UPR CHOP act: apoptotic UPR (CHOP) activation; CHO-CHOP luciferase reporter, luminescence; percent of tunicamycin response over DMSO baseline; activation, % at 10 µM; hit rate 0.34% among 330,000; AID 449763;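 active means at 10 µM dose, activation of 40% or more, normalized to positive control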
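Assay system: CHO-CHOP cells, stable luciferase reporter of PERK-eIF2a-CHOP signalling / Buffer or medium: F12 plus 10% serum / Compound dosing: one dose, 10 µM in 0.5% DMSO / Times: 6 h compound treatment, 37 °C / Technique: luciferase luminescence / Read-out: % reporter activation, DMSO baseline versus tunicamycin full activation / Benchmarks: tunicamycin and DMSO controls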
Hits are given with their value; – = inactive; · = not tested or not shown. Sampled rows, rich in hits. Any-hit rate of the full collection: about 5.6%.

SMILES | aDG glyco act | XBP1 UPR activ | MPTP inh | CHOP inh | NR3A LBD binder | UPR CHOP act
O=C(CN1C(=O)NC2(CCCCCCC2)C1=O)NCc1ccccc1Cl | – | – | – | · | – | –
CCCCCCOc1ccc(OCC(O)CN2C(=O)NC(C)(C)C2=O)cc1 (centres undefined) | – | – | – | – | 14 | –
COC(=O)c1ccc(Cl)c(NC(C)=O)c1 | – | – | – | – | – | –
C=CCn1cnc2c(c1=O)c1nc3ccccc3nc1n2/N=C/c1cccc(OC)c1 | – | · | – | · | 11 | ·
CCCn1c(SCC(=O)N(C)CC(=O)Nc2ccc(C)cc2)n[nH]c1=O | – | – | – | · | – | –
COc1cc2c(=O)c(-c3ccc(O)cc3)coc2cc1OC1OC(CO)C(O)C(O)C1O (centres undefined) | – | – | – | – | – | –
Cc1ccc(NC(=O)Cn2cnc3c(=O)n(C)c(=O)n(C)c32)c(C)c1 | – | – | – | – | – | –
C/C(CC(C)C)=N/Nc1ccc([N+](=O)[O-])cc1[N+](=O)[O-] | – | – | – | – | – | –
COc1ccc(-n2cccc2/C=C2\C(=N)N3N=C(C(C)C)SC3=NC2=O)cc1 | – | – | – | – | – | –
COC(=O)c1c(NC(=O)c2c(-c3ccccc3Cl)noc2C)sc2c1CCC2 | – | – | – | 81 | – | –
CCOC(=O)c1c(NC(=O)C2C3C=CC(C3)C2C(=O)O)sc2c1CCC(CC)C2 (centres undefined) | – | – | – | 72.2 | – | –
CCOc1cc(/C=C2/NC(=O)N(CC(=O)Nc3cccc(C)c3)C2=O)ccc1OC | – | – | – | 90 | – | –
CNC(=O)C(=O)NCC1OCCN1S(=O)(=O)c1ccc(C)cc1 (centres undefined) | – | – | – | · | 11 | –
CC(C)c1c(C(=O)N/N=C2\CCc3ccccc32)nnn1-c1nonc1N | – | – | – | · | 10 | –
O=C(CCl)c1ccc2c(c1)CCN2C(=O)C1CC1 | · | – | · | 109 | · | –
COc1cccc(NC(=O)CN(C)C(=O)c2ccc(NC(=O)CC3SC(N4CCCC4)=NC3=O)cc2)c1 (centres undefined) | – | · | – | · | 11 | ·
N#Cc1c(C(F)(F)F)cc(-c2ccccc2)nc1SCc1nc(N)nc(N2CCOCC2)n1 | – | – | – | – | 16.0 | –
O=C(N/N=C/c1cccc(Cl)c1Cl)Nc1ccccc1 | – | – | – | 71 | – | –
CCCCNC(=O)Oc1c(Br)cc2sc(=O)oc2c1Br | · | – | · | 103 | · | –
O=C(CCc1ccccc1)Nc1cccc(NC(=O)CCc2ccccc2)c1 | – | – | – | 72 | – | –
COc1ccc(-c2nnc(OCc3ccccc3)c3ccccc23)cc1 | – | – | – | – | 16 | –
CCC(C)(C)c1ccc(OC(=O)c2cccnc2Cl)cc1 | – | – | – | · | – | –
O=C(Nc1ccc(S(=O)(=O)N2CCOCC2)cc1)c1ccc(F)cc1 | – | – | – | · | 38 | –
O=C(CN1CCCCC1)Nc1ccc(S(=O)(=O)N2CCOCC2)cc1 | – | – | – | – | – | –
O=C(Nc1ccc2c(c1)CCC2)c1ccccc1 | – | – | – | – | 14 | –
SMILES | aDG glyco act | XBP1 UPR activ | MPTP inh | CHOP inh | NR3A LBD binder | UPR CHOP act
CC(C)OC(=O)NCCOC(=O)Nc1ccc(Cl)cc1 | – | – | – | – | 25 | –
O=C(CN1C(=O)NC2(CCc3ccccc32)C1=O)NCc1ccc(F)cc1 (centres undefined) | – | – | – | · | – | –
COc1ccc(CCN(C)C(=O)Cn2c(=O)oc3ccccc32)cc1OC | – | – | – | · | – | –
COc1ccc(C(=O)COc2ccc(NC(C)=O)cc2)cc1 | – | – | – | – | 12.8 | –
COCC(=O)Nc1cccc(-c2ccc3nncn3n2)c1 | – | – | – | · | – | –
CCOC(=O)N1CCN(C(=O)c2cc(COc3cccc(C(F)(F)F)c3)on2)CC1 | – | – | – | · | 25 | –
CS(=O)(=O)Nc1ccc(C(=O)NCCSc2ccc(Cl)cc2)cc1 | – | – | – | · | – | –
COc1ccc(C(=O)Nc2nnc(S(=O)(=O)N(C)Cc3ccccc3)s2)cc1 | – | – | – | · | – | –
